Data from ChEMBL document CHEMBL3044914, “Synthesis of novel 12-aryl-8,9,10,12-tetrahydrobenzo[a]xanthene-11-thiones and evaluation of their biocidal effects” (2012).
Values after ≈ are worked out from the molar mass of the structure shown.

How the values were obtained:
Spodoptera litura [1] = assay: Insect growth regulatory activity against Spodoptera litura third-instar larvae assessed as abnormal or dead larva level at 0.1% measured after 24 hr post compound treatment by leaf-dip method; assay type: functional
Method in brief: (§1)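 Third-instar larvae were reared on artificial diet, newly moulted and pre-weighed at 30–40 mg. The 0.1% solution was a stock, applied at different concentrations. Leaves on moistened filter paper in Petri dishes were sprayed with the test solution and dried. Ten larvae were placed per dish, in triplicate, with carrier-solvent controls. Larval weight, mortality, pupation, deformed pupae, intermediates, adult emergence and deformed adults were recorded after 24 h.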

Alternaria porri = assay: Antifungal activity against Alternaria porri by food poison technique; assay type: functional; conditions: read-out: ED50 (the source's name)
Fusarium oxysporum = assay: Antifungal activity against Fusarium oxysporum by food poison technique; assay type: functional; conditions: read-out: ED50 (the source's name)
Spodoptera litura [2] = assay: Insect growth regulatory activity against Spodoptera litura third-instar larvae assessed as mortality at 0.1% measured after 24 hr post compound treatment by leaf-dip method; assay type: functional; method in brief: as §1
[3] = Inhibition of soil urease assessed as urea-N level at 1% compound level measured after 27 hr; conditions: concentration not given here
Method in brief: (§2)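 Soil from cultivated institute farm fields, 50 g air-dried per beaker, moisture kept daily with distilled water. Compound in acetone added at 1% of applied urea-N (0.1 mg); urea-alone control; completely randomized design, three replicates. 5 g samples taken at 9 and 27 h, extracted with 1 M sodium sulfate containing phenyl mercuric acetate to stop hydrolysis; urea-N estimated.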

Spodoptera litura [4] = assay: Insecticidal activity against Spodoptera litura third-instar larvae exposed to 0.1% compound on ventral side of larvae assessed as mortality after 24 hr post compound treatment by contact method; assay type: functional
Method in brief: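 Topical treatment of third-instar larvae aged 7 ± 1 day. Each treatment was run in triplicate with solvent as control. Mortality was recorded after 24 h.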

Spodoptera litura [5] = assay: Insect growth regulatory activity against Spodoptera litura third-instar larvae assessed as normal adult level at 0.1% measured after 24 hr post compound treatment by leaf-dip method; assay type: functional
Spodoptera litura [6] = assay: Insect growth regulatory activity against Spodoptera litura third-instar larvae assessed as abnormal pupa or dead pupa level at 0.1% measured after 24 hr post compound treatment by leaf-dip method; assay type: functional; method in brief: as §1
[7] = Inhibition of soil urease assessed as urea-N level at 1% compound level measured after 9 hr; conditions: concentration not given here; method in brief: as §2
Macrophomina phaseolina = assay: Antifungal activity against Rhizoctonia bataticola by food poison technique; assay type: functional; conditions: read-out: ED50 (the source's name)
Spodoptera litura [8] = assay: Insect growth regulatory activity against Spodoptera litura third-instar larvae assessed as growth inhibition index at 0.1% measured after 24 hr post compound treatment by leaf-dip method; assay type: functional
Spodoptera litura [9] = assay: Insecticidal activity against Spodoptera litura third-instar larvae fed on 0.1% compound pre-treated castor leaves assessed as mortality after 24 hr post compound treatment by feeding method; assay type: functional
Method in brief: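 Castor leaf was dipped for 2 s in a 0.1% solution, air-dried and placed on moist filter paper in 9 cm Petri plates. Third-instar larvae aged 7 ± 1 day were prestarved 4 h and released singly into each plate. There were thirty replications per treatment, with a solvent control. Mortality was scored at 24 h.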

Athelia rolfsii = assay: Antifungal activity against Athelia rolfsii by food poison technique; assay type: functional; conditions: Agroathelia rolfsii; read-out: ED50 (the source's name)

Row | SMILES | Activity (Spodoptera litura [1]) [%] | EC50 (Alternaria porri) [µg/mL] | EC50 (Fusarium oxysporum) [µg/mL] | mortality (Spodoptera litura [2]) [%] | inhibition [3] [%] | mortality (Spodoptera litura [4]) [%] | Activity (Spodoptera litura [5]) [%] | Activity (Spodoptera litura [6]) [%] | inhibition [7] [%] | EC50 (Macrophomina phaseolina) [µg/mL] | growth inhibition (GI) (Spodoptera litura [8]) [%] | mortality (Spodoptera litura [9]) [%] | EC50 (Athelia rolfsii) [µg/mL]
1 | S=C1CCCC2=C1C(c1ccccc1)c1c(ccc3ccccc13)O2 (stereo not given) | 0 | 210 (≈ 613 µM) | 287 (≈ 839 µM) | 40 | 22 | 10 | 50 | 10 | 47 | 438 (≈ 1280 µM) | 50 | 30 | 500 (≈ 1460 µM)
2 | S=C1CCCC2=C1C(c1ccccc1Br)c1c(ccc3ccccc13)O2 (stereo not given) | 20 | 136 (≈ 322 µM) | 148 (≈ 352 µM) | 0 | -2 | 50 | 75 | 5 | 1 | 286 (≈ 678 µM) | 25 | 90 | 225 (≈ 535 µM)
3 | CC1(C)CC(=S)C2=C(C1)Oc1ccc3ccccc3c1C2c1ccc(F)cc1 (stereo not given) |  | 199 (≈ 511 µM) | 260 (≈ 670 µM) | 0 | 0 | 10 | 50 | 0 | -3 | 345 (≈ 888 µM) | 50 | 40 | 358 (≈ 922 µM)
4 | CC1(C)CC(=S)C2=C(C1)Oc1ccc3ccccc3c1C2c1ccccc1 (stereo not given) | 0 | 336 (≈ 906 µM) | 326 (≈ 879 µM) | 50 | 5 | 20 | 35 | 15 | 5 | 570 (≈ 1540 µM) | 75 | 20 | 525 (≈ 1420 µM)
5 | COc1ccccc1C1C2=C(CC(C)(C)CC2=S)Oc2ccc3ccccc3c21 (stereo not given) | 20 | 418 (≈ 1040 µM) | 336 (≈ 838 µM) | 30 | 6 | 15 | 40 | 10 | 24 | 484 (≈ 1210 µM) | 60 | 30 | 324 (≈ 810 µM)
6 | CC1(C)C(C=C(Cl)Cl)C1C(=O)OC(C#N)c1cccc(Oc2ccccc2)c1 (stereo not drawn) [ALPHA-CYPERMETHRIN] |  |  |  |  |  | 100 |  |  |  |  |  |  | 
7 | O=[N+]([O-])c1ccc(C2C3=C(CCCC3=S)Oc3ccc4ccccc4c32)cc1 (stereo not given) | 10 | 212 (≈ 547 µM) | 358 (≈ 923 µM) | 50 | -1 | 0 | 20 |  | 1 | 555 (≈ 1430 µM) | 80 | 70 | 670 (≈ 1730 µM)
8 | CC1(C)CC(=S)C2=C(C1)Oc1ccc3ccccc3c1C2c1cccs1 (stereo not given) | 0 | 456 (≈ 1210 µM) | 375 (≈ 997 µM) | 15 | -8 | 0 | 65 | 20 | 4 | 590 (≈ 1570 µM) | 35 | 10 | 457 (≈ 1210 µM)
